Test results from PubChem BioAssay AID504351 (Broad Institute, 2011).
Records with an inconclusive call do not appear. The source made the active and inactive calls.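 How the source made its calls: active means every replicate test active, meaning falling signal with half-maximal potency at most ten times the top valid dose; inconclusive means replicate test calls disagree with each other; inactive means every replicate test inactive, including signal rising instead.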

Experiments:
[1] = secreted streptokinase activity reduction in group A streptococci – OD405 absorbance, dry powder, set 3, dose response (AID 504351); conditions: S. pyogenes UMAA2166, streptokinase activity in supernatant, OD405, 6 h; at 50 µM (top of the series)
Outline: (§1)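 Timing: 6 h compound exposure of cultures at 37 °C. Assay system: group A Streptococcus cultures. Dosing: multi-point serial dilution series of compounds.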

[2] = biological target: S. pyogenes UMAA2166, streptokinase activity in supernatant, OD405, 6 h; experiment: as above
Outline: as §1

Compound | activity change, negative = inhibition [1] | AC50 [2] [µM]
COc1ccc(Sc2ccc(NCc3ccccc3Cl)cc2C#N)cc1 | inactive | –
COc1ccc(Sc2ccc(NC(=O)c3ccc(C)cc3)cc2C#N)cc1 | inactive | –
COc1ccc2c(c1)c1cc(OC)ccc1n2C(=O)c1ccc(C)cc1 | inactive | –
COc1ccc(Sc2ccc(NC(=O)c3ccc(OC)cc3)cc2C#N)cc1 | inactive | –
COc1nc(-c2cccc(F)c2)nc2ccccc12 | inactive | –
COc1ccc(Sc2ccc(NC(=O)c3ccccc3Cl)cc2)cc1 | inactive | –
O=c1[nH]c(-c2cccc(Cl)c2)nc2ccccc12 | inactive | –
COc1ccc(Sc2ccc(NC(=O)c3ccccc3C#N)cc2C#N)cc1 | inactive | –
Cc1ccc(NC(=O)n2c3ccccc3c3ccccc32)cc1 | inactive | –
COc1cccc(-c2nc3ccccc3c(=O)[nH]2)c1 | inactive | –
CCCOc1ccc(-c2nc3ccccc3c(=O)[nH]2)cc1 | inactive | –
COc1nc(-c2cccc(Cl)c2)nc2ccccc12 | inactive | –
O=c1[nH]c(-c2cccc(F)c2)nc2ccccc12 | inactive | –
CS(=O)(=O)c1ccc(NC(=O)c2ccccc2Cl)cc1 | inactive | –
Cc1ccc(C(=O)n2c3ccccc3c3ccccc32)cn1 | inactive | –
COc1ccccc1C(=O)n1c2ccccc2c2ccccc21 | inactive | –
COc1ccc(Sc2ccc(N(C(=O)c3ccccc3Cl)C(=O)c3ccccc3Cl)cc2C#N)cc1 | inactive | –
Cc1ccc(C(=O)n2c3ccccc3c3cccnc32)cc1 | inactive | –
CCCOc1ccc(-c2nc(N(C)C)c3ccccc3n2)cc1 | inactive | –
COc1ccc(S(=O)(=O)c2ccc(NC(=O)c3ccccc3Cl)cc2C#N)cc1 | inactive | –

Compound | activity change, negative = inhibition [1] | AC50 [2] [µM]
O=C(c1cscn1)n1c2ccccc2c2ccccc21 | inactive | –
O=C(c1ccc(N2CCOCC2)cc1)n1c2ccccc2c2ccccc21 | inactive | –
CCCOc1ccc(-c2nc(Oc3ccc(F)cc3)c3ccccc3n2)cc1 | inactive | –
COc1ccc(Sc2ccc(N)cc2C#N)cc1 | inactive | –
CCCOc1ccc(-c2nc(OCCCOC)c3ccccc3n2)cc1 | inactive | –
Cc1ccc(C(=O)n2ncc3ccccc32)cc1 | inactive | –
COc1ccc(Sc2ccc(NC(=O)c3ccccc3Cl)cc2C#N)cc1 | inactive | –
Cc1ccc(C(=O)n2c3ccccc3c3ccncc32)cc1 | – | 40.9
CCCOc1ccc(-c2nc(NC)c3ccccc3n2)cc1 | – | 31.6
COc1nc(-c2ccc(Cl)cc2)nc2ccccc12 | inactive | –
COc1cccc(-c2nc(OC)c3ccccc3n2)c1 | inactive | –
COc1ccc(C(=O)n2c3ccccc3c3ccccc32)cc1 | inactive | –
COc1ccc(Sc2ccc(NC(=O)c3ccccc3OC)cc2C#N)cc1 | inactive | –
CCCOc1ccc(-c2nc(OC)c3ccccc3n2)cc1 | inactive | –
CC(C)Oc1ccc(-c2nc3ccccc3c(=O)[nH]2)cc1 | inactive | –
O=C(Nc1ccc(Sc2ccccc2)cc1)c1ccccc1Cl | – | 44.4
CCCOc1ccc(-c2nc(Oc3ccc(C)cc3)c3ccccc3n2)cc1 | inactive | –
O=c1[nH]c(-c2ccc(Cl)cc2)nc2ccccc12 | inactive | –
CCCOc1ccc(-c2nc(OC(C)C)c3ccccc3n2)cc1 | – | 37.5
